From PubChem BioAssay
Mot1-301 SUMO: SUMOylation pathway inhibition by Mot1-301 growth rescue; S. cerevisiae Mot1-301 growth rescue, ATP luminescence, 38.5C; percent above DMSO median, 100 means doubled; growth rescue, % at 18.8 µM; 1% of 320,000 active; AID 2716;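 active = every valid replicate shows activation above 250% relative to neutral control wells; inactive = the rest, any valid replicate at or below 250%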;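 note: OY570 slx delta 5 strain wells were the positive control but not used for scaling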
Cneo AK release: Cryptococcus neoformans lysis via adenylate kinase release | C. neoformans lysis, adenylate kinase release luminescence, 4 h; normalised: neutral wells 0, clomiphene wells 100 | lysis activity, % at 15 µM | 0.2% of 360,000 active | AID 651654;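 active = mean lysis activity across replicates of at least 80%, whatever share of replicates individually reach that level; inactive = mean lysis activity below 80%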
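Material: C. neoformans cells | Amount: Yeast cell density of 5 × 10^6 cells/mL | Medium: Fresh YPD growth medium | Dosing: Single dose | Times: Static 4 h at 37 °C with compound, 1 h detection | Detection: AK luminescence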
C2C12 statin: suppression of simvastatin myotoxicity. C2C12 myotubes + simvastatin, ATP luminescence, 48 h; scaled: DMSO 0, geranylgeraniol control 100. rescue of ATP level, % at 7.49 µM. 0.78% of 330,000 active. AID 602340;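 active = mean ATP rescue above about 67%, or every replicate alone reaching that limit, limit read from the data, passing the limit was not always enough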;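 note: myotubes were challenged with 10 µM simvastatin during compound exposure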
Numbers without * were called inactive; / = not tested or not shown. The list is not random: actives were taken first. Their share in the collection is about 1.5%.

SMILES	Mot1-301 SUMO	Cneo AK release	C2C12 statin
Cc1ccc(S(=O)(=O)N(C)C[C@@H]2Oc3ncc(-c4ccncc4)cc3C(=O)N([C@H](C)CO)C[C@@H]2C)cc1	/	0	-11
O=C(N[C@@H]1CC[C@H](CC(=O)N2CCOCC2)O[C@H]1CO)c1ccccn1	/	54	4
Cc1noc(C)c1S(=O)(=O)N(C)C[C@@H]1OCCCC[C@@H](C)Oc2ccc(NS(=O)(=O)c3ccc(F)cc3)cc2C(=O)N([C@H](C)CO)C[C@@H]1C	/	-18	/
COc1cc2ccccc2cc1C(=O)N/N=C/c1ccc2c(c1)OCO2	34	-4	-70
O=C1NC(=NCc2ccccc2)NC1(c1ccccc1)c1ccccc1	/	1	101*
C[C@H](CO)N1C[C@H](C)[C@@H](CN(C)Cc2ccccc2)OCCCC[C@H](C)Oc2ccc(NC(=O)CCC(F)(F)F)cc2C1=O	/	/	-15
COc1ccc(NC(=O)Nc2ccc3c(c2)C(=O)N([C@@H](C)CO)C[C@@H](C)[C@@H](CN(C)C(=O)NC2CCCCC2)O3)cc1	/	-8	-3
Cc1cc(Cl)ccc1OC(C)C(=O)Nc1ccccc1N1CCOCC1 (centres undefined)	11	-3	94*
Cc1ccc(C)c(NC(=O)C(c2ccccc2)N2CCN(CC(=O)N3CCOCC3)CC2)c1 (centres undefined)	-4	-2	16
COCCNC(=O)C(=O)Nc1ccc(Br)cc1	1	2	-19
CC(C)NC(=O)Nc1ccc2c(c1)C(=O)N([C@@H](C)CO)C[C@@H](C)[C@H](CN(C)Cc1ccncc1)OCCCC[C@@H](C)O2	/	111*	/
C[C@H]1CCCCO[C@H](CN(C)C(=O)c2ccccc2)[C@@H](C)CN([C@@H](C)CO)C(=O)c2cc(NC(=O)Nc3ccc4c(c3)OCO4)ccc2O1	/	0	/
CO[C@H]1CN(C)C(=O)c2ccc(NC(=O)c3ccc4c(c3)OCO4)cc2OC[C@H](C)N(CC2CC2)C[C@H]1C	/	0	-1
COc1ccc(CNc2ccc(Cl)cc2)cc1Cn1ccnc1	-1	-3	2
Cc1ccc(NC(=O)COc2ccc(/C=N/NC(=O)CSCc3ccccc3)cc2)cc1	-11	0	-6
CC(=O)Nc1sc2c(c1C(c1ccc(Cl)cc1)N1CCOCC1)CCCC2 (centres undefined)	195	-6	23
Cc1noc(C)c1NC(=O)N(C)C[C@@H]1Oc2ccc(NC(=O)CCCCCC(=O)Nc3ccccc3N)cc2CC(=O)N([C@H](C)CO)C[C@@H]1C	/	2	3
COCC(=O)N(C)C[C@H]1Oc2cc(-c3cccnc3)ccc2S(=O)(=O)N([C@H](C)CO)C[C@H]1C	/	3	-22
COCCNC(=O)C[C@H]1C[C@H]2c3cc(N(C)C)ccc3O[C@H]2[C@@H](CO)O1	/	-3	-9
COc1ccc(NC(=O)N(C)C[C@H]2Oc3ncc(-c4cccnc4)cc3C(=O)N([C@H](C)CO)C[C@@H]2C)cc1	/	-7	-21
O=C(NCc1ccco1)C(c1ccc(F)cc1)N(Cc1cccnc1)C(=O)Cn1nnc2ccccc21 (centres undefined)	-24	-1	102*
C[C@@H]1CN([C@@H](C)CO)C(=O)c2cc(N(C)C)ccc2O[C@@H]1CN(C)C(=O)Nc1ccc(C(F)(F)F)cc1	/	117*	-4
C[C@H]1CN([C@@H](C)CO)C(=O)c2cc(N(C)C)ccc2O[C@@H]1CN(C)Cc1ccc(C(=O)Nc2ccccc2N)cc1	/	1	81*
Cc1noc(C)c1NC(=O)N[C@@H]1C=C[C@@H](CC(=O)NCc2ccc(Cl)c(Cl)c2)O[C@H]1CO	/	-10	3
CO[C@H]1CN(C)C(=O)c2ccc(NC(=O)c3cc(C)on3)cc2OC[C@H](C)N(CC2CC2)C[C@@H]1C	/	-6	-1
SMILES	Mot1-301 SUMO	Cneo AK release	C2C12 statin
COc1ccc(CN(C)C[C@H]2OCCCC[C@H](C)Oc3ccc(NC(=O)Nc4ccccc4)cc3C(=O)N([C@H](C)CO)C[C@H]2C)cc1	/	-2	/
COC(=O)CCC(=O)Nc1nc(-c2ccccc2)cs1	334*	-4	-7
COc1ccc(NC(=O)Nc2ccc3c(c2)CC(=O)N([C@H](C)CO)C[C@H](C)[C@H](CN(C)C(=O)Nc2ccc(F)cc2)O3)cc1	/	46	3
C[C@H](CO)N1C[C@H](C)[C@@H](CN(C)Cc2cccnc2)Oc2cc(Br)ccc2S1(=O)=O	/	-4	-5
COC(=O)[C@@]12CCCCN1[C@H](c1ccc(-c3cccc(Cl)c3)c(OC)c1)[C@@H]1C(=O)N(C)C(=O)[C@@H]12	6	1	137*
COC(=O)C1CC2(C(=O)OC)CC(C(=O)OC)(CC(C(=O)OC)C2=O)C1=O (centres undefined)	/	-1	3
CC1(C)CC(=O)/C(=N/Nc2ccc(Cl)cc2)CO1	275*	-3	-2
COc1ccc(N2CCN(C(=O)COc3ccc4c(C)cc(=O)oc4c3C)CC2)cc1	187	-1	107*
Nc1ccc(C(=O)Nc2cccc(NC(=O)c3ccc(N)cc3)c2)cc1	-13	-5	-5
C[C@@H]1CN([C@H](C)CO)C(=O)c2cc(NS(=O)(=O)c3ccc(Cl)cc3)ccc2O[C@H]1CN(C)S(=O)(=O)c1ccc(F)cc1	/	101*	11
O=C(C[C@@H]1CC[C@H](NC(=O)Nc2cc(F)ccc2F)[C@H](CO)O1)Nc1ccccc1	/	0	1
C[C@@H]1CN([C@H](C)CO)C(=O)c2cc(NC(=O)c3ccccc3)ccc2O[C@@H](C)CCCCO[C@H]1CN(C)Cc1ccc(C(=O)O)cc1	/	-2	/
O=S(=O)(c1ccc(S(=O)(=O)N2CCN(C/C=C/c3ccccc3)CC2)cc1)N1CCCC1	295*	4	-48
NC(=O)c1ncc(C(F)(F)F)cc1Oc1cccc(C(F)(F)F)c1	309*	0	21
Cc1ccc(S(=O)(=O)N[C@@H]2CC[C@@H](CCNC(=O)c3ccccc3F)O[C@@H]2CO)cc1	/	17	7
